Assay outcomes (PubChem)
Most compounds without a hit are left out; they make up all but 1.7% or so of the library.
CHO-K1 Ca PAM = nonselective activator or artifact in parental CHO-K1 calcium assay | ATP EC20, Fluo-8 calcium fluorescence; 0% at ATP EC20, 100% at ATP max | activation, % at 3 µM | 0.02% of 360,000 active | AID 602247;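 active = activation above the run cutoff, the mean activation of all test compounds plus 3 SD, cut at about 40% in these data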;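 note: peak over basal fluorescence ratio in a 140 s read after ATP addition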
CHRM5 antagonist = blocks acetylcholine activation of human M5 receptor; inhibition, % at 3 µM; P08912; 0.59% of 360,000 active; CHO-hM5 cells, Fluo-8 calcium fluorescence, ACh EC80;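 active = inhibition above a per-plate cutoff, the mean of that plate's test compounds plus 3 SD, cut at about 27% in these data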;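 note: 0% = acetylcholine EC80 with DMSO and 100% = DMSO without agonist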
Target sequence (P08912 whole entry, looked up): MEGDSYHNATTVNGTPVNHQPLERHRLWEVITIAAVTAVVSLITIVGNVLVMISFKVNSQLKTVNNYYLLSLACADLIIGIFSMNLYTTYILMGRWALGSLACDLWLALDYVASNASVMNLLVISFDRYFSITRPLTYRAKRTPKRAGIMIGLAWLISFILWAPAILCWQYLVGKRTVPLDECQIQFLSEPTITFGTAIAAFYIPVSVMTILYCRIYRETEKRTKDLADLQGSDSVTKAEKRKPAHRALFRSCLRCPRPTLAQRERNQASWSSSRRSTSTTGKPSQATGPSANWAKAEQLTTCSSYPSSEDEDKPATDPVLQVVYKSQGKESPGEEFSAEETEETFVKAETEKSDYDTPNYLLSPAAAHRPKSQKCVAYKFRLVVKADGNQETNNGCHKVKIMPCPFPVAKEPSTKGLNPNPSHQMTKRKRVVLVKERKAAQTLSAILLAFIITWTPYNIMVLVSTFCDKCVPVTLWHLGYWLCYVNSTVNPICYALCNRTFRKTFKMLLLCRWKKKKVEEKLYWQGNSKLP
M5 PAM = potentiates acetylcholine response at human M5 receptor; P08912; CHO-K1 hM5, Fluo-8 calcium, ACh EC20 PAM; 0% = ACh EC20, 100% = ACh EC100; activation, % at 3 µM; 0.3% of 360,000 active; AID 624038;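 active = activation above the run cutoff, the mean activation of all test compounds plus 3 SD, cut at about 18% in these data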
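system = human M5 receptor in CHO-K1 cells | compound = one concentration, 3 µM final (nominal) | schedule = Post-acetylcholine fluorescence recording 140 s | signal = Fluo-8 calcium dye fluorescence, kinetic read | benchmarks = low control EC20 acetylcholine (0%), high control EC100 acetylcholine (100%) | repeats = singlicate, one well per test compound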
CHO-K1 Ca antag = nonselective inhibitor or artifact in parental CHO-K1 cells; 0.6% of 360,000 active; inhibition, % at 3 µM; AID 602250; ATP-induced calcium, Fluo-8 fluorescence;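 active = inhibition above a per-plate cutoff, the plate's mean sample inhibition plus 3 SD, cut at about 24% in these data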;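 note: 0% = DMSO plus EC80 ATP and 100% = DMSO alone without ATP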
M5 ag = agonists of human muscarinic M5 receptor (CHRM5). CHO-K1 hM5 cells, Fluo-8 calcium fluorescence; 0% DMSO wells, 100% maximal acetylcholine response. activation, % at 3 µM. 0.19% of 360,000 active. AID 624037;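 active = activation above the run's mean over test compounds plus 3 SD, cut at about 23% in these data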;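 note: signal is peak over basal fluorescence ratio across the kinetic read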
CHO-K1 Ca ag = counter-screen for M1 agonists: effect in parental CHO-K1 cells; Fluo-8 calcium fluorescence; scaled to maximal ATP response, vehicle zero; 0.48% of 360,000 active; activation, % at 3 µM; in the data active = activation above about 15%;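 note: untransfected CHO-K1 host cells lacking M1 receptor as counterscreen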
An asterisk follows results filed as active.

SMILES	CHO-K1 Ca PAM	CHRM5 antagonist	M5 PAM	CHO-K1 Ca antag	M5 ag	CHO-K1 Ca ag
Cc1ccc2[nH]c(=O)c(CN(c3cccc(C)c3C)S(=O)(=O)c3ccccc3)cc2c1	-1	12	-4	-4	-3	0
COc1cccc(NC2=NCC(=O)N2Cc2cccs2)c1	10	5	-1	4	-6	0
O=C1/C(=C/c2ccc(F)cc2)CCC1C1CCCC1 (stereo unspecified)	-12	6	-7	24*	-3	0
O=C(COC(=O)/C=C/c1ccccc1)NCCC1=CCCCC1	13	-4	-1	-12	-5	2
O=C(Nc1ccccc1Cl)NC1CCCCCCC1	-10	24	-11	7	-3	23*
C/C(=N\Nc1ncnc2sc(C)c(C)c12)c1ccccn1	3	-22	22*	-17	-1	1
O=S(=O)(c1cnccc1N1CCN(/N=C/c2ccc(Cl)cc2)CC1)N1CCCCC1	16	-8	9	-8	0	0
CC1CN(C(=O)c2ccc(S(=O)(=O)Nc3cccc(C(F)(F)F)c3)cc2)CC(C)O1 (stereo unspecified)	-9	3	-4	0	28*	21*
Cc1ccccc1NC(=S)NCCO	19	14	-3	2	-1	0
CCOC(=O)c1sc(-c2ccc(OC)cc2)cc1N	-6	5	-4	28*	2	0
COc1cccc(NC(=O)CN(C)C(=O)c2ccc(S(=O)(=O)Nc3ccccc3C)cc2)c1	10	17	-6	-12	0	1
FC(F)(F)c1cccc(/C=N/NC(=S)NC2CCCCC2)c1	10	0	6	-7	2	19*
CCc1cccc2c(C=C(C#N)C#N)cn(CC(=O)N3CCCCCC3)c12	16	14	-8	-16	1	1
O=C(Nc1ccccc1)Nc1ncc([N+](=O)[O-])s1	-4	28*	-15	23	11	11
OC1CC2CCC(C1)N2CCCN1c2ccccc2Sc2ccc(Cl)cc21 (stereo unspecified)	3	26	-40	0	-9	11
COc1ccc(/C=N/N=C2/NC(=O)C(c3ccccc3)S2)c(OC)c1 (stereo unspecified)	33	-6	18*	-21	-7	1
NS(=O)(=O)c1ccc(CCNC(=O)CCCCCn2c(=S)[nH]c3ccc(Br)cc3c2=O)cc1	13	27*	-25	4	2	7
COc1ccc(/C=C/C(=O)N/C(=C\c2ccco2)C(=O)NCCc2nc3ccccc3[nH]2)cc1	-12	8	-8	25*	-2	1
CC1=C(C)CC(C(=O)NC2CCN(C(C)C)CC2)C(C(=O)O)C1 (stereo unspecified)	-28	37*	-14	18	-8	0
COc1ccc(C2/C(=C(/O)c3ccc4c(c3)CC(C)O4)C(=O)C(=O)N2CCCN2CCOCC2)cc1 (stereo unspecified)	4	-22	20*	5	0	1
Cc1ccc(Cn2ccc(=O)c(OCc3ccccc3)c2C)cc1	9	-2	22*	-3	4	1
COc1ccc(N2C(=O)C(Cl)=C(Nc3ccc(OC)cc3OC)C2=O)cc1	15	-1	19*	-12	4	0
CC(OC(=O)C1CCN(S(=O)(=O)c2ccc3c(c2)OCCO3)CC1)C(=O)N(C)c1ccccc1 (stereo unspecified)	11	1	-7	0	1	2
O=C(CSc1nnc(-c2ccncc2)o1)NCc1ccccc1Cl	0	4	-2	12	-1	0
CCCCCNCC(=O)Nc1cccc(C(=O)Nc2cccc(C(F)(F)F)c2)c1	-8	12	-8	7	16	24*
COCCOC1CCN(C(=O)c2cc(COc3ccc(-n4cncn4)cc3)on2)CC1	-3	-2	-5	-1	0	1
O=C(O)CN1C(=O)/C(=C/C=C/c2ccccc2)SC1=S	-10	4	-3	31*	-2	0
CC(=O)COc1ccc2c3c(c(=O)oc2c1C)CCCCC3	-5	1	-12	-23	7	13
C/C(=N\NC(=O)c1nc2ccccn2c1C)c1ccco1	20	-4	4	-14	-1	1
